In BindingDB's records for doi:10.1021/jm980722p (Merck Research Laboratories, 1999):

Target: Integrin alpha-IIb/beta-3 (Homo sapiens, UniProt P08514+P05106)
Assay: The compound was tested in vitro for the inhibition of aggregation of human gel-filtered platelets(GFP)
Procedure, shortened: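 Human gel-filtered platelets at 2 × 10⁸/mL were mixed with 0.1 mg/mL human fibrinogen, 1 mM CaCl₂ and the test compound, then challenged with ADP. Aggregation was read by light transmittance at 37 °C against control samples.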

Integrin alpha-IIb/beta-3, sequence (P05106 27-788 limits assumed): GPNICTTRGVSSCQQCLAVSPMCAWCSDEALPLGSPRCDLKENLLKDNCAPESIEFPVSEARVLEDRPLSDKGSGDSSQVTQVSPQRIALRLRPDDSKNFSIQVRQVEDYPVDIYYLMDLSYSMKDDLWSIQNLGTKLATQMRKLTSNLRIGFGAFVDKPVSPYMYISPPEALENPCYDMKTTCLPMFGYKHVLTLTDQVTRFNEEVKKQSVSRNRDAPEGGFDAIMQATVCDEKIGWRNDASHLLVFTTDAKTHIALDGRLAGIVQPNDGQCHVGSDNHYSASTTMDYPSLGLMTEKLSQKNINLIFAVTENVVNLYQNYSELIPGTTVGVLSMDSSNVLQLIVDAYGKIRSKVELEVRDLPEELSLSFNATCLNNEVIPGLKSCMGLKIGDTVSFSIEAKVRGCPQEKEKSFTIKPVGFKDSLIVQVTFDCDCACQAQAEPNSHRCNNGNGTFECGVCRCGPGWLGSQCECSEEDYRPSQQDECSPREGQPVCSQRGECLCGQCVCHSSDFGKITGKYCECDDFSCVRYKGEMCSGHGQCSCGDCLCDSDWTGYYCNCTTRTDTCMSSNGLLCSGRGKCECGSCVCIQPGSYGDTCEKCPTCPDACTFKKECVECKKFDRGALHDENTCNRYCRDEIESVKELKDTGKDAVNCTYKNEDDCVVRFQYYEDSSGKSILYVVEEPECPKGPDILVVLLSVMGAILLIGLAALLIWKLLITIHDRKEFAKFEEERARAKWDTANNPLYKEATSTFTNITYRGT
Integrin alpha-IIb/beta-3, sequence (P08514 32-887 limits assumed): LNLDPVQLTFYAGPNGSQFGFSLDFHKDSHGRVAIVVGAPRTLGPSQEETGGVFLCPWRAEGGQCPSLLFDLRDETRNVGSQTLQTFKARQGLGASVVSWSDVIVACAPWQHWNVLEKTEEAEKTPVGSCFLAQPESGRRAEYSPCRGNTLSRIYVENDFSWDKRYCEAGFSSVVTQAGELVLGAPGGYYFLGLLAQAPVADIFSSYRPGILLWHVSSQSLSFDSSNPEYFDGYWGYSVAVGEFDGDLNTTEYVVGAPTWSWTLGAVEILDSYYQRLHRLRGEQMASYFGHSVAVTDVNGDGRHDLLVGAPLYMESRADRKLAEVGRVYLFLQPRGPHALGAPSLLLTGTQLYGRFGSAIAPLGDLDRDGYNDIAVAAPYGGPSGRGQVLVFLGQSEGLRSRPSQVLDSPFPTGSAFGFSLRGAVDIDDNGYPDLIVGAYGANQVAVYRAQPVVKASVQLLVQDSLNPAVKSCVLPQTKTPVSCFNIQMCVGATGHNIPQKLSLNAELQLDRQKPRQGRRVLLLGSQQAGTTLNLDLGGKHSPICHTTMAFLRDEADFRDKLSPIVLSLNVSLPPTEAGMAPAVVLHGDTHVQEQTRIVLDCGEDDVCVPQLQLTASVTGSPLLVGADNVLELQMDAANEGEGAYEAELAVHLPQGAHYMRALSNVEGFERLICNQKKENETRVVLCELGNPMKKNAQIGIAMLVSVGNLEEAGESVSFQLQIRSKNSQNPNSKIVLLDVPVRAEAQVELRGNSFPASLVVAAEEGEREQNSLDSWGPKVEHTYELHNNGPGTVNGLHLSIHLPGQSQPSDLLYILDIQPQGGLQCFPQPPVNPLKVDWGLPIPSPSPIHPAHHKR
Integrin alpha-IIb/beta-3, sequence (P08514 891-1039 limits assumed): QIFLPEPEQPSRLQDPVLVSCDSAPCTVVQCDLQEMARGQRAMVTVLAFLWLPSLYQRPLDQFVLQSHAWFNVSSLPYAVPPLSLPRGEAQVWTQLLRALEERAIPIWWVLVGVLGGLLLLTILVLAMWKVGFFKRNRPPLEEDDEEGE

Row | Structure (SMILES) | IC50
1 | O=C(O)CCNC(=O)c1cc2sc(CCC3CCNCC3)cc2s1 [3-{[5-(2-Piperidin-4-yl-ethyl)-thieno[3,2-b]thiophene-2-carbonyl]-amino}-propionic acid] | 500 nM
2 | O=C(NC[C@@H](NS(=O)(=O)c1ccccc1)C(=O)O)c1cc2cc(CCC3CCNCC3)sc2s1 | 36 nM
3 | CCCCS(=O)(=O)N[C@@H](CNC(=O)c1cc2cc(CCC3CCNCC3)sc2s1)C(=O)O [(S)-2-(Butane-1-sulfonylamino)-3-{[5-(2-piperidin-4-yl-ethyl)-thieno[2,3-b]thiophene-2-carbonyl]-amino}-propionic acid] | 32 nM
4 | O=C(NC[C@@H](NS(=O)(=O)c1cccnc1)C(=O)O)c1cc2cc(CCC3CCNCC3)sc2s1 | 19 nM
5 | O=C(O)CCNC(=O)c1cc2cc(CCC3CCNCC3)sc2s1 [3-{[5-(2-Piperidin-4-yl-ethyl)-thieno[2,3-b]thiophene-2-carbonyl]-amino}-propionic acid] | 410 nM
6 | O=C(NC[C@H](NS(=O)(=O)c1cccnc1)C(=O)O)c1cc2cc(C3CCNCC3)sc2s1 [(S)-3-[(5-Piperidin-4-yl-thieno[2,3-b]thiophene-2-carbonyl)-amino]-2-(pyridine-3-sulfonylamino)-propionic acid] | 21 nM
7 | O=C(NC[C@H](NS(=O)(=O)c1cccnc1)C(=O)O)c1cc2cc(CCCC3CCNCC3)sc2s1 [(S)-3-{[5-(3-Piperidin-4-yl-propyl)-thieno[2,3-b]thiophene-2-carbonyl]-amino}-2-(pyridine-3-sulfonylamino)-propionic acid] | 23 nM

Now those with a lower IC50, led by results:

Row | IC50 | Structure (SMILES)
8 | 15 nM | O=C(NC[C@H](NS(=O)(=O)c1cccnc1)C(=O)O)c1cc2sc(CCC3CCNCC3)cc2s1 [(S)-3-{[5-(2-Piperidin-4-yl-ethyl)-thieno[3,2-b]thiophene-2-carbonyl]-amino}-2-(pyridine-3-sulfonylamino)-propionic acid]
9 | 9 nM | O=C(NC[C@H](NS(=O)(=O)c1cccs1)C(=O)O)c1cc2cc(CCC3CCNCC3)sc2s1 [(S)-3-{[5-(2-Piperidin-4-yl-ethyl)-thieno[2,3-b]thiophene-2-carbonyl]-amino}-2-(thiophene-2-sulfonylamino)-propionic acid]
10 | 14 nM | CS(=O)(=O)N[C@@H](CNC(=O)c1cc2sc(CCC3CCNCC3)cc2s1)C(=O)O [(S)-2-Methanesulfonylamino-3-{[5-(2-piperidin-4-yl-ethyl)-thieno[3,2-b]thiophene-2-carbonyl]-amino}-propionic acid]
11 | 10 nM | CCOCCS(=O)(=O)N[C@@H](CNC(=O)c1cc2sc(CCC3CCNCC3)cc2s1)C(=O)O [(S)-2-(2-Ethoxy-ethanesulfonylamino)-3-{[5-(2-piperidin-4-yl-ethyl)-thieno[3,2-b]thiophene-2-carbonyl]-amino}-propionic acid]
12 | 7 nM | CCOCCS(=O)(=O)N[C@@H](CNC(=O)c1cc2cc(CCC3CCNCC3)sc2s1)C(=O)O [(S)-2-(2-Ethoxy-ethanesulfonylamino)-3-{[5-(2-piperidin-4-yl-ethyl)-thieno[2,3-b]thiophene-2-carbonyl]-amino}-propionic acid]
13 | 11 nM | O=C(NC[C@H](NS(=O)(=O)c1ccc(Cl)cc1)C(=O)O)c1cc2cc(CCC3CCNCC3)sc2s1 [(S)-2-(4-Chloro-benzenesulfonylamino)-3-{[5-(2-piperidin-4-yl-ethyl)-thieno[2,3-b]thiophene-2-carbonyl]-amino}-propionic acid]
14 | 13 nM | O=C(NC[C@H](NS(=O)(=O)c1cccs1)C(=O)O)c1cc2sc(CCC3CCNCC3)cc2s1 [(S)-3-{[5-(2-Piperidin-4-yl-ethyl)-thieno[3,2-b]thiophene-2-carbonyl]-amino}-2-(thiophene-2-sulfonylamino)-propionic acid]
15 | 15 nM | CS(=O)(=O)N[C@@H](CNC(=O)c1cc2cc(CCC3CCNCC3)sc2s1)C(=O)O [(S)-2-Methanesulfonylamino-3-{[5-(2-piperidin-4-yl-ethyl)-thieno[2,3-b]thiophene-2-carbonyl]-amino}-propionic acid]
16 | 10 nM | CCCCS(=O)(=O)N[C@@H](CNC(=O)c1cc2sc(CCC3CCNCC3)cc2s1)C(=O)O [(S)-2-(Butane-1-sulfonylamino)-3-{[5-(2-piperidin-4-yl-ethyl)-thieno[3,2-b]thiophene-2-carbonyl]-amino}-propionic acid]
